Test results reported in ChEMBL document CHEMBL3407351, “Pyrido-imidazodiazepinones as a new class of reversible inhibitors of human kallikrein 7” (Eur J Med Chem, 2015).
One block for each compound: values may come before it. Calls of active or inactive are those of the source. The rule behind the calls is not given here.

Tests used:
Kallikrein-7 [1] = target: T1, Kallikrein-7 (Homo sapiens, UniProt P49862); assay: Inhibition of human KLK7 using Suc-Leu-Leu-Val-Tyr-AMC as substrate at 50 uM after 15 mins by fluorescence assay relative to control
Target sequence in this assay (P49862 30-253 limits assumed): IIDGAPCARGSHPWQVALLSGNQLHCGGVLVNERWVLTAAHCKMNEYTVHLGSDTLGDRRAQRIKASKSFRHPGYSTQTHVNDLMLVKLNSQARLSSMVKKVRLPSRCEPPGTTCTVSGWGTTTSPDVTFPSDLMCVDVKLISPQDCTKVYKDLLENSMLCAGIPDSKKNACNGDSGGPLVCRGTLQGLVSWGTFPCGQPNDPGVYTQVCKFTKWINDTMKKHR

Kallikrein-7 [2] = target: T1, Kallikrein-7; assay: Inhibition of human KLK7 using Suc-Leu-Leu-Val-Tyr-AMC as substrate after 15 mins by fluorescence assay
Outline: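 Recombinant KLK7 at 7.6 nM, final, with 40 µM Suc-LLVY-AMC in pH 8.0 buffer of 50 mM Tris-HCl, 0.01% Tween 20, 1 M NaCl, 2% DMSO. Enzyme preincubated 15 min with compound, then hydrolysis followed for 15 min at 37 °C, ex 360 / em 460 nm. Run in triplicate. Initial rates taken relative to untreated enzyme; IC50 fitted to hyperbolic or Hill equation.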
Target sequence in this assay (P49862 whole entry): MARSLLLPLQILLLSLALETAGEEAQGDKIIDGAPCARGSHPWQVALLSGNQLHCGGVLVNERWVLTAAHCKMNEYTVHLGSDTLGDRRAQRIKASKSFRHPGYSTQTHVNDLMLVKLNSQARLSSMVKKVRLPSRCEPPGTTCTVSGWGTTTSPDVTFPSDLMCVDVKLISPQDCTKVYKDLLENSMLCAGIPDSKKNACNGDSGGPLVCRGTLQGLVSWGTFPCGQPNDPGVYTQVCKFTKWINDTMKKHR

HeLa = assay: Cytotoxicity against human HeLa cells assessed as cell death after 48 to 72 hrs by XTT assay; type: functional, cell-based
Outline: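 Cells seeded at 5000/well in DMEM with 10% FBS, penicillin and streptomycin, 37 °C, 5% CO2. Compounds in DMSO added 20 h later, final DMSO 1%; screened at 100 µM, then over a concentration range, at least three wells per condition. Absorbance read at 485 nm after 3 h, viability given relative to DMSO controls, EC50 taken as 50% cell death.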

[3] = Cytotoxicity against human PC3 cells assessed as cell death after 48 to 72 hrs by XTT assay; type: functional, cell-based, PC-3
Outline: (§1)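 Cells seeded at 5000 per well in DMEM with 10% FBS, penicillin and streptomycin (100 µg/mL each), 37°C, 5% CO2. Compound in DMSO added 20 h after seeding, 1% DMSO final, DMSO-only controls. At least three wells per condition. Viability relative to DMSO; EC50 = concentration giving 50% cell death.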

SW-620 = assay: Cytotoxicity against human SW620 cells assessed as cell death after 48 to 72 hrs by XTT assay; type: functional, cell-based; outline: as §1
[4] = target: Kallikrein-5 (Homo sapiens) (UniProt Q9Y337); assay: Inhibition of human KLK5 using Boc-Val-Pro-Arg-AMC as substrate at 50 uM after 15 mins by fluorescence assay
Outline: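 KLK5 at 0.6 nM, final, with 100 µM Boc-VPR-AMC in pH 8.0 buffer of 50 mM Tris-HCl, 0.01% Tween 20, 150 mM NaCl, 2% DMSO. Compound at 50 µM preincubated 15 min with enzyme. Fluorescence then read 15 min at 37 °C, ex 360 / em 460 nm. Inhibition taken from initial rates versus untreated control.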

[5] = target: T2, Kallikrein-14 (Homo sapiens) (UniProt Q9P0G3); assay: Inhibition of human KLK14 using Boc-Val-Pro-Arg-AMC as substrate at 50 uM after 15 mins by fluorescence assay
T2 sequence (whole entry): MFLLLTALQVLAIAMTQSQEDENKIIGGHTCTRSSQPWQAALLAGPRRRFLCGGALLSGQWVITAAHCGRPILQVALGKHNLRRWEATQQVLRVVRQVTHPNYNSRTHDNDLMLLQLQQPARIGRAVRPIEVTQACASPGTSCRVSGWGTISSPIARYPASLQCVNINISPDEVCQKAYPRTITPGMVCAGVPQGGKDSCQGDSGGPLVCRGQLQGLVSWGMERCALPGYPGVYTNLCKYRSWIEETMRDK
Outline: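 KLK14 at 0.2 nM, final, with 10 µM Boc-VPR-AMC in pH 8.0 buffer of 50 mM Tris-HCl, 0.01% Tween 20, 1 M NaCl, 2% DMSO. Compound at 50 µM preincubated 15 min with enzyme. Fluorescence then read 15 min at 37 °C, ex 360 / em 460 nm. Percent inhibition taken from initial rates relative to control.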

Kallikrein-7 [6] = target: T1, Kallikrein-7; assay: Reversible inhibition of human KLK7 using Suc-Leu-Leu-Val-Tyr-AMC as substrate preincubated for 15 to 60 mins followed by 40 fold dilution by fluorescence assay
Outline: (§2)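 KLK7 preincubated with inhibitor, 50 µM where stated, for 15 and 60 min at pH 8.0 and 37 °C. Mixture then diluted 40-fold into buffer holding Suc-LLVY-AMC under the routine KLK7 conditions. Residual activity read fluorimetrically, ex 360 / em 460 nm, and compared with the uninhibited enzyme.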
Target sequence in this assay (P49862 30-253 limits assumed): as the sequence (P49862 30-253 limits assumed) above

Kallikrein-7 [7] = target: T1, Kallikrein-7; assay: Competitive inhibition of human KLK7 using Suc-Leu-Leu-Val-Tyr-AMC as substrate by Lineweaver-Burk plot analysis
Target sequence in this assay (P49862 whole entry): as the sequence (P49862 whole entry) above

[8] = target: T3, Kallikrein-8 (Homo sapiens) (UniProt O60259); assay: Inhibition of human KLK8 using Boc-Val-Pro-Arg-AMC as substrate at 50 uM after 15 mins by fluorescence assay
T3 sequence (whole entry): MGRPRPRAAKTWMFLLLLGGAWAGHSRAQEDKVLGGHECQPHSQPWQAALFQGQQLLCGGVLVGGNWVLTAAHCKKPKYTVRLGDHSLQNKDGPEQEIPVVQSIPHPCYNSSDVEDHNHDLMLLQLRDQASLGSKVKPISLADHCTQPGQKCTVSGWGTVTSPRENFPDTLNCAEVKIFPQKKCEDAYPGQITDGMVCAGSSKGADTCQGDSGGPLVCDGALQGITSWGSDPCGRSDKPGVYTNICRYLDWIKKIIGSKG
Outline: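 KLK8 at 1 nM, final, with 100 µM Boc-VPR-AMC in pH 8.0 Tris-HCl buffer containing 0.01% Tween 20 and 2% DMSO. Compound at 50 µM preincubated with enzyme 15 min. Substrate hydrolysis then monitored 15 min at 37 °C, ex 360 / em 460 nm. Initial rates compared with the untreated enzyme.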

Kallikrein-7 [9] = target: T1, Kallikrein-7; assay: Reversible inhibition of human KLK7 using Suc-Leu-Leu-Val-Tyr-AMC as substrate at 50 uM preincubated for 15 mins followed by 40 fold dilution by fluorescence assay; outline: as §2
Target sequence in this assay (P49862 30-253 limits assumed): as the sequence (P49862 30-253 limits assumed) above

[10] = Homo sapiens, HeLa, read-out: EC50

Sequence of Kallikrein-5 (Homo sapiens) (Q9Y337 whole entry): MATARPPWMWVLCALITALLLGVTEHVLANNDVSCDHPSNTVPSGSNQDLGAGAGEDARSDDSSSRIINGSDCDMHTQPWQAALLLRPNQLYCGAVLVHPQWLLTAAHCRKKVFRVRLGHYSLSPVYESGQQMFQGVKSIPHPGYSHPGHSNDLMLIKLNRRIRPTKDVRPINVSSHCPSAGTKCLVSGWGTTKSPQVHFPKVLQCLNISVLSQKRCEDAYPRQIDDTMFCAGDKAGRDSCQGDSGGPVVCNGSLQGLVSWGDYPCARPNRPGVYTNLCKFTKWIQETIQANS

SMILES: COc1ccc(C2=Nc3nc4ccccn4c3C(=O)[C@H](CO)N2)cc1OC
- inhibition (Kallikrein-7 [1]): < 30%

SMILES: O=C1c2c(nc3ccccn23)N=C(c2ccc([N+](=O)[O-])cc2)N[C@H]1Cc1ccccc1
- inhibition (Kallikrein-7 [1]): < 30%

SMILES: COc1ccc(C2=Nc3nc4ccccn4c3C(=O)[C@H](Cc3ccccc3)N2)cc1
- IC50 (Kallikrein-7 [2]): 72 µM

SMILES: COc1ccc(C2=Nc3nc4ccccn4c3C(=O)[C@H](Cc3ccccc3)N2C)cc1OC
- inhibition (Kallikrein-7 [1]): < 30%

SMILES: Cc1ccc(C2=Nc3nc4ccccn4c3C(=O)[C@H](Cc3ccccc3)N2)c(C)c1
- EC50 (HeLa; hela): Not Active
- EC50 ([3]; pc-3): Not Active
- EC50 (SW-620; Homo sapiens, SW-620, read-out: EC50): 67.8 µM
- IC50 (Kallikrein-7 [2]): 83.9 µM

SMILES: Cc1ccccc1C1=Nc2nc3ccccn3c2C(=O)[C@H](C)N1
- inhibition (Kallikrein-7 [1]): < 30%

SMILES: COc1cc(C2=Nc3nc4ccccn4c3C(=O)[C@H](Cc3ccccc3)N2)cc(OC)c1OC
- EC50 (HeLa; [10]): 53.8 µM
- EC50 ([3]; pc-3): Not Active
- EC50 (SW-620; sw-620): Not Active
- IC50 (Kallikrein-7 [2]): 55.7 µM

SMILES: COc1ccc(C2=Nc3nc4ccccn4c3C(=O)[C@H](COCc3ccccc3)N2)cc1OC
- inhibition (Kallikrein-7 [1]): < 30%

SMILES: COc1ccc(C2=Nc3nc4ccccn4c3C(=O)[C@H](Cc3ccc(OCc4ccccc4)cc3)N2)cc1OC
- inhibition (Kallikrein-7 [1]): < 30%

SMILES: Cc1ccccc1C1=Nc2nc3ccccn3c2C(=O)[C@H](Cc2cccc3ccccc23)N1
- inhibition (Kallikrein-7 [1]): < 30%

SMILES: COc1ccc(C2=Nc3nc4ccccn4c3C(=O)[C@H](C)N2)cc1OC
- inhibition (Kallikrein-7 [1]): < 30%

SMILES: COc1ccc(C2=Nc3nc4ccccn4c3C(=O)[C@H](Cc3ccccc3)N2)cc1OC
- EC50 (HeLa; [10]): 24.3 µM
- inhibition (Kallikrein-7 [9]): Active
- inhibition [4]: inactive
- EC50 ([3]; Homo sapiens, PC-3, read-out: EC50): 64.8 µM
- inhibition [5]: inactive
- EC50 (SW-620; sw-620): Not Active
- Ki (Kallikrein-7 [7]): 27 µM
- inhibition [8]: inactive
- IC50 (Kallikrein-7 [2]): 33.5 µM

SMILES: COc1ccc(C2=Nc3nc4ccccn4c3C(O)[C@H](Cc3ccccc3)N2)cc1OC (some centres not stated)
- inhibition (Kallikrein-7 [1]): < 30%

SMILES: COc1ccc(OC)c(C2=Nc3nc4ccccn4c3C(=O)[C@H](Cc3ccccc3)N2)c1
- EC50 (HeLa; [10]): 40 µM
- EC50 ([3]; pc-3): Not Active
- EC50 (SW-620; sw-620): Not Active
- IC50 (Kallikrein-7 [2]): 80.9 µM

SMILES: CC(C)CC1=Nc2nc3ccccn3c2C(=O)[C@H](Cc2ccccc2)N1
- inhibition (Kallikrein-7 [1]): < 30%

SMILES: COc1ccc(C2=Nc3nc4ccccn4c3C(=O)[C@H](Cc3ccc(O)cc3)N2)cc1OC
- inhibition (Kallikrein-7 [1]): < 30%

SMILES: Cc1ccccc1C1=Nc2nc3ccccn3c2C(=O)[C@H](COCc2ccccc2)N1
- inhibition (Kallikrein-7 [1]): < 30%

The remaining lines, values ahead:

- IC50 (Kallikrein-7 [2]): 135 µM
SMILES: Cc1ccccc1C(=O)N[C@@H](Cc1ccccc1)C(=O)c1c(N)nc2ccccn12

- inhibition (Kallikrein-7 [1]): < 30%
SMILES: COc1cccc(C2=Nc3nc4ccccn4c3C(=O)[C@H](Cc3ccccc3)N2)c1

- inhibition (Kallikrein-7 [1]): < 30%
SMILES: O=C1c2c(nc3ccccn23)N=C(c2ccccc2O)N[C@H]1Cc1ccccc1

- inhibition (Kallikrein-7 [1]): < 30%
SMILES: Nc1nc2ccccn2c1C(=O)[C@H](Cc1ccccc1)NC(=O)/C=C/c1ccccc1

- IC50 (Kallikrein-7 [2]): 95.9 µM
SMILES: Cc1ccccc1C1=Nc2nc3ccccn3c2C(=O)[C@@H](Cc2ccccc2)N1

- inhibition (Kallikrein-7 [1]): < 30%
SMILES: Nc1nc2ccccn2c1C(=O)[C@H](Cc1ccccc1)NC(=O)c1ccccn1

- inhibition (Kallikrein-7 [1]): < 30%
SMILES: Nc1nc2ccccn2c1C(=O)[C@H](Cc1ccccc1)NC(=O)c1ccncc1

- IC50 (Kallikrein-7 [2]): 125 µM
SMILES: O=C1c2c(nc3ccccn23)N=C(c2cccc(O)c2)N[C@H]1Cc1ccccc1

- inhibition [4]: inactive
- inhibition (Kallikrein-7 [1]): > 30%
- inhibition [5]: inactive
- inhibition (Kallikrein-7 [6]): Active
- Ki (Kallikrein-7 [7]): 50.6 µM
- inhibition [8]: inactive
- IC50 (Kallikrein-7 [2]): 57 µM
SMILES: Cc1ccccc1C1=Nc2nc3ccccn3c2C(=O)[C@H](Cc2ccccc2)N1

- inhibition (Kallikrein-7 [1]): < 30%
SMILES: Nc1nc2ccccn2c1C(=O)[C@H](Cc1ccccc1)NC(=O)CCc1ccccc1

- inhibition (Kallikrein-7 [1]): < 30%
SMILES: O=C1c2c(nc3ccccn23)N=C(c2ccccc2)N[C@H]1Cc1ccccc1

- inhibition (Kallikrein-7 [1]): < 30%
SMILES: Nc1nc2ccccn2c1C(=O)[C@H](Cc1ccccc1)NC(=O)c1ccc[nH]1

- inhibition (Kallikrein-7 [1]): < 30%
SMILES: COc1ccc(C(=O)N[C@@H](Cc2ccccc2)C(=O)c2c(N)nc3ccccn23)cc1OC

- inhibition (Kallikrein-7 [1]): < 30%
SMILES: COc1ccccc1C1=Nc2nc3ccccn3c2C(=O)[C@H](Cc2ccccc2)N1

- inhibition (Kallikrein-7 [1]): < 30%
SMILES: O=C1c2c(nc3ccccn23)N=C(c2cc(O)ccc2O)N[C@H]1Cc1ccccc1

- inhibition (Kallikrein-7 [1]): < 30%
SMILES: O=C1c2c(nc3ccccn23)N=C(c2ccc(Br)cc2)N[C@H]1Cc1ccccc1

- inhibition (Kallikrein-7 [1]): < 30%
SMILES: O=C1Nc2nc3ccccn3c2C(=O)[C@H](Cc2ccccc2)N1

- inhibition (Kallikrein-7 [1]): < 30%
SMILES: Cc1cccc(C2=Nc3nc4ccccn4c3C(=O)[C@H](Cc3ccccc3)N2)c1

- inhibition (Kallikrein-7 [1]): < 30%
SMILES: O=C1c2c(nc3ccccn23)N=C(c2cccnc2)N[C@H]1Cc1ccccc1

- inhibition (Kallikrein-7 [1]): < 30%
SMILES: Nc1nc2ccccn2c1C(=O)[C@H](Cc1ccccc1)NC(=O)c1ccccc1

- IC50 (Kallikrein-7 [2]): 68 µM
SMILES: Cc1ccc(C2=Nc3nc4ccccn4c3C(=O)[C@H](Cc3ccccc3)N2)cc1

- IC50 (Kallikrein-7 [2]): 149 µM
SMILES: Nc1nc2ccccn2c1C(=O)[C@H](Cc1ccccc1)NC(=O)Cc1ccccc1
